Reference: ChEMBL document CHEMBL1142195, “A novel nonnucleoside analogue that inhibits human immunodeficiency virus type 1 isolates resistant to current nonnucleoside reverse transcriptase inhibitors” (Antimicrob Agents Chemother, 2007)

Columns and labels:
[1] = system: Human immunodeficiency virus 1; test: Antiviral activity against HIV1 isolate with RT 101E, 103N mutation relative to wild type; assay type: functional
[2] = system: Human immunodeficiency virus 1; test: Antiviral activity against HIV1 isolate with RT 101E, 190S mutation relative to wild type; assay type: functional
[3] = system: Human immunodeficiency virus 1; test: Antiviral activity against HIV1 isolate with RT 101E, 181C mutation relative to wild type; assay type: functional
[4] = system: Human immunodeficiency virus 1; test: Antiviral activity against HIV1 isolate with RT 101Q, 190S mutation relative to wild type; assay type: functional
[5] = system: Human immunodeficiency virus 1; test: Antiviral activity against HIV1 isolate with RT D123G mutation in Hela-JC-53 cells; assay type: functional
[6] = system: Human immunodeficiency virus 1; test: Antiviral activity against HIV1 isolate with RT 103N, 190S mutation relative to wild type; assay type: functional
In short: (§1)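 Mutant RT clones built in pNL4-3.Luc.R−E− reporter, VSV-G-pseudotyped, single-round infection of HeLa-JC53 cells (15,000/well, MOI 0.03) with 1:4 serial compound dilutions in DMEM (phenol red-free), 2% FBS, 0.2% final DMSO; 48 h at 37°C, 5% CO2; luciferase chemiluminescence read-out. Fold change in EC50 relative to wild-type virus; mean of two tests.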

[7] = system: Human immunodeficiency virus 1; test: Antiviral activity against HIV1 isolate with RT 181I mutation relative to wild type; assay type: functional; in short: as §1
[8] = system: Human immunodeficiency virus 1; test: Antiviral activity against HIV1 isolate with RT 98G, 190A mutation relative to wild type; assay type: functional
In short: (§2)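 VSV-G-pseudotyped pNL4-3.Luc.R−E− molecular clones carrying the RT mutations, single-round infection of HeLa-JC53 cells (15,000/well) at MOI 0.03. Compounds serially diluted 1:4 in DMSO then in phenol red-free DMEM with 2% FBS, final DMSO 0.2%. Incubated 48 h at 37°C, 5% CO2. Luciferase read-out by chemiluminescence gives the EC50. Fold change is relative to wt virus, mean of two tests.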

[9] = system: Human immunodeficiency virus 1; test: Antiviral activity against HIV1 isolate with RT 103N, 106A mutation relative to wild type; assay type: functional
[10] = AUC in dog at 20 mg/kg, po; assay type: ADME, organism-based, Canis lupus familiaris; set-up: dose 20 mg/kg, route oral; details: plasma
[11] = Plasma concentration in dog at 10 mg/kg, iv after 12 hrs; assay type: ADME, organism-based, Canis lupus familiaris; set-up: dose 10 mg/kg, route intravenous
[12] = system: Human immunodeficiency virus 1; test: Antiviral activity against HIV1 isolate with RT K103N-P225H mutation; assay type: functional, organism-based; in short: as §2
[13] = system: Human immunodeficiency virus 1; test: Antiviral activity against HIV1 isolate with RT 179A mutation relative to wild type; assay type: functional; in short: as §1
[14] = system: Human immunodeficiency virus 1; test: Antiviral activity against HIV1 isolate with RT 100I, 103N, 108I mutation relative to wild type; assay type: functional
[15] = system: Human immunodeficiency virus 1; test: Antiviral activity against HIV1 isolate with RT V106I mutation in Hela-JC-53 cells; assay type: functional
[16] = system: Human immunodeficiency virus 1; test: Antiviral activity against HIV1 isolate with RT 179G mutation relative to wild type; assay type: functional; in short: as §1
[17] = system: Human immunodeficiency virus 1; test: Antiviral activity against HIV1 isolate with RT 101Q, 181C, 190S mutation relative to wild type; assay type: functional
[18] = system: Human immunodeficiency virus 1; test: Antiviral activity against HIV1 isolate V106I-Y188L mutant; assay type: functional, organism-based
[19] = system: Human immunodeficiency virus 1; test: Antiviral activity against HIV1 isolate with RT 103N, 181C, 190A mutation relative to wild type; assay type: functional
[20] = system: Human immunodeficiency virus 1; test: Antiviral activity against HIV1 isolate with RT K103N-V108I-A98G mutation; assay type: functional, organism-based; in short: as §2
[21] = system: Human immunodeficiency virus 1; test: Antiviral activity against HIV1 isolate with RT Y181C mutation in Hela-JC-53 cells; assay type: functional
[22] = system: Human immunodeficiency virus 1; test: Antiviral activity against HIV1 isolate with RT 106I, 188L mutation relative to wild type; assay type: functional; in short: as §1
[23] = system: Human immunodeficiency virus 1; test: Antiviral activity against HIV1 isolate with RT 100I, 103N mutation relative to wild type; assay type: functional
[24] = system: Human immunodeficiency virus 1; test: Antiviral activity against HIV1 isolate with RT 227L mutation relative to wild type; assay type: functional; in short: as §1
[25] = system: Human immunodeficiency virus 1; test: Antiviral activity against HIV1 isolate with RT 188H mutation relative to wild type; assay type: functional; in short: as §1
[26] = system: Human immunodeficiency virus 1; test: Antiviral activity against HIV1 isolate with RT 101H mutation relative to wild type; assay type: functional
[27] = system: Human immunodeficiency virus 1; test: Antiviral activity against HIV1 isolate with RT 103N, 108I, 225H mutation relative to wild type; assay type: functional
[28] = system: Human immunodeficiency virus 1; test: Antiviral activity against HIV1 isolate with RT 190E mutation relative to wild type; assay type: functional; in short: as §1
[29] = system: Human immunodeficiency virus 1; test: Antiviral activity against HIV1 isolate with RT 98G, 103N, 181C mutation relative to wild type; assay type: functional; in short: as §1
[30] = system: Human immunodeficiency virus 1; test: Antiviral activity against HIV1 isolate with RT 103S mutation relative to wild type; assay type: functional; in short: as §1
[31] = system: Human immunodeficiency virus 1; test: Antiviral activity against HIV1 NL4-3 with Y188L mutation in Hela-JC53 cells in the presence of 10% human serum after 48 hrs; assay type: functional, organism-based; details: Human immunodeficiency virus 1, NL4-3, Hela-JC53, 48 h
In short: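 VSV-G-pseudotyped Y188L NL4-3.Luci.R−E− virus (MOI 0.03) infecting HeLa-JC53 cells (1.5 × 10^4) in phenol red-free DMEM with 2% FBS. Serially diluted compound was added, then heat-inactivated human serum at final 0, 5, 10, 20, 30, 40 or 50%. Cultures ran 48 h at 37°C in 5% CO2, read by Bright-Glo luciferase chemiluminescence. EC50 was taken by nonlinear regression.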

[32] = system: Human immunodeficiency virus 1; test: Antiviral activity against HIV1 isolate with RT Y181C mutation; assay type: functional, organism-based; in short: as §2
[33] = system: Human immunodeficiency virus 1; test: Antiviral activity against HIV1 isolate with RT K103N-K101Q mutation; assay type: functional, organism-based; in short: as §2
[34] = system: Human immunodeficiency virus 1; test: Antiviral activity against HIV1 isolate with RT 181C mutation relative to wild type; assay type: functional; in short: as §1
[35] = system: Human immunodeficiency virus 1; test: Antiviral activity against HIV1 isolate with RT 98G, 100I, 103N mutation relative to wild type; assay type: functional; in short: as §1
[36] = system: Human immunodeficiency virus 1; test: Antiviral activity against HIV1 isolate with RT 103N, 106I mutation relative to wild type; assay type: functional
[37] = Tmax in dog at 10 mg/kg, iv; assay type: ADME, organism-based, Canis lupus familiaris; set-up: dose 10 mg/kg, route intravenous; details: in vivo
[38] = system: Human immunodeficiency virus 1; test: Antiviral activity against HIV1 isolate with RT 108I mutation relative to wild type; assay type: functional; in short: as §1
[39] = system: Human immunodeficiency virus 1; test: Antiviral activity against HIV1 isolate with RT 179D, 181C mutation relative to wild type; assay type: functional; in short: as §1
[40] = Cmax in dog at 20 mg/kg, po; assay type: ADME, organism-based, Canis lupus familiaris; set-up: dose 20 mg/kg, route oral; details: in vivo
[41] = system: Human immunodeficiency virus 1; test: Antiviral activity against HIV1 isolate with RT 103S, 190A mutation relative to wild type; assay type: functional; in short: as §1
[42] = system: Human immunodeficiency virus 1; test: Antiviral activity against HIV1 isolate with RT 106L, 188L mutation relative to wild type; assay type: functional; in short: as §1
[43] = system: Human immunodeficiency virus 1; test: Antiviral activity against HIV1 isolate with RT 101Q, 103R mutation relative to wild type; assay type: functional
[44] = system: Human immunodeficiency virus 1; test: Antiviral activity against HIV1 isolate with RT T369I mutation in Hela-JC-53 cells; assay type: functional
[45] = system: Human immunodeficiency virus 1; test: Antiviral activity against HIV1 isolate with RT 106A, 190A mutation relative to wild type; assay type: functional; in short: as §1
[46] = system: Human immunodeficiency virus 1; test: Antiviral activity against HIV1 isolate with RT 101Q, 103N mutation relative to wild type; assay type: functional
[47] = system: Human immunodeficiency virus 1; test: Antiviral activity against HIV1 isolate with RT 103N, 108I mutation relative to wild type; assay type: functional
[48] = Tmax in dog at 20 mg/kg, po; assay type: ADME, organism-based, Canis lupus familiaris; set-up: dose 20 mg/kg, route oral; details: in vivo
[49] = system: Human immunodeficiency virus 1; test: Antiviral activity against HIV1 isolate with RT 106A mutation relative to wild type; assay type: functional; in short: as §1
[50] = system: Human immunodeficiency virus 1; test: Antiviral activity against HIV1 isolate with RT 103N, 190A mutation relative to wild type; assay type: functional

NS(=O)(=O)c1ccc(NC(=O)CSc2nnc(Br)n2-c2ccc(C3CC3)c3ccccc23)c(Cl)c1
Fold change [1]: 0.9
Fold change [2]: 16
Fold change [3]: >100
Fold change [4]: 2.4
Fold change [5]: 1
Fold change [6]: 18
Fold change [7]: 5.4
Fold change [8]: 16
Fold change [9]: 2.6
AUC [10]: 19.6 µg·h/mL
concentration at 12 h [11]: 0.283 µg/mL
EC50 [12]: 0.13 nM
Fold change [13]: 0.6
Fold change [14]: 1.9
Fold change [15]: 1
Fold change [16]: 0.3
Fold change [17]: >100
EC50 [18]: 2.27 nM
Fold change [19]: >100
EC50 [20]: 0.24 nM
Fold change [21]: 1.9
Fold change [22]: 62
Fold change [23]: 0.9
Fold change [24]: 0.47
Fold change [25]: 1.6
Fold change [26]: 2.5
Fold change [27]: 2.6
Fold change [28]: >100
Fold change [29]: 4.2
Fold change [30]: 2.7
EC50 [31]: 20.7 nM
EC50 [32]: 0.23 nM
EC50 [33]: 0.15 nM
Fold change [34]: 10
Fold change [35]: 1.4
Fold change [36]: 1.8
Tmax [37]: 0.28 h
Fold change [38]: 1.5
Fold change [39]: >100
Cmax [40]: 1.98 µg/mL
Fold change [41]: >100
Fold change [42]: >100
Fold change [43]: 0.6
Fold change [44]: 1.3
Fold change [45]: >100
Fold change [46]: 5.2
Fold change [47]: 1.3
Tmax [48]: 5.3 h
Fold change [49]: 6

Cc1ccnc2c1NC(=O)c1cccnc1N2C1CC1 [NEVIRAPINE]
Fold change [1]: >100
Fold change [2]: >100
Fold change [3]: >100
Fold change [4]: >100
Fold change [6]: >100
Fold change [7]: >100
Fold change [8]: >100
Fold change [50]: >100
Fold change [9]: >100
Fold change [13]: 0.4
Fold change [14]: >100
Fold change [16]: 0.1
Fold change [17]: >100
Fold change [19]: >100
Fold change [22]: >100
Fold change [23]: 42
Fold change [24]: 2.1
Fold change [25]: >100
Fold change [26]: 12
Fold change [27]: >100
Fold change [28]: >100
Fold change [29]: >100
Fold change [30]: 39
Fold change [34]: >100
Fold change [35]: >100
Fold change [36]: 122
Fold change [38]: 2.3
Fold change [39]: >100
Fold change [41]: >100
Fold change [42]: >100
Fold change [43]: 1.3
Fold change [45]: >100
Fold change [46]: >100
Fold change [47]: >100
Fold change [49]: >100
